Marks after values point to notes of the source that are not given here.
How the values were obtained:
[1] = In vivo pharmacokinetics in plasma after oral administration; parameters: species or system Wistar rats; conditions: rat
In short: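 Male Wistar rats (200-250 g, n = 6) housed in metabolic cages, fasted 24 h, water ad libitum. Single oral dose of prodrug (377.5 mg) or parent acid (270 mg) suspended in sodium CMC in saline (1 mL). Retro-orbital blood taken at 0 min, every 15 min for 1 h, bi-hourly to 12 h, and at 24 h, into EDTA tubes. Plasma quantified by HPLC against 80% human plasma calibration.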

myeloperoxidase (MPO) = test: TNBS-induced experimental colitis: colonic MPO activity; type: in vivo, Wistar rats; conditions: TNBS colitis rats, day 11, oral treatment day 6 to 10
In short: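 Colon dissected on day 11 from TNBS-colitic male Wistar rats (intrarectal TNBS 100 mg/kg in 50% ethanol on day 3; oral dosing in 1% sodium CMC days 6-10; n = 6). MPO assayed by a published method, one unit degrading […] hydrogen peroxide at 25 °C. Reported as […]; one-way ANOVA with Dunnett's test.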

TNBS-induced colitis = test: TNBS-induced experimental colitis: clinical activity score rate; type: in vivo, Wistar rats; conditions: for Clinical activity score rate, 6 d: day 6, oral treatment day 6 to 10; for Clinical activity score rate, 6 d / Clinical activity score rate, 7 d / Clinical activity score rate, 8 d / Clinical activity score rate, 9 d / Clinical activity score rate, 10 d / Clinical activity score rate, 11 d: score 0-4; for Clinical activity score rate, 7 d: day 7, oral treatment day 6 to 10; for Clinical activity score rate, 8 d: day 8, oral treatment day 6 to 10; for Clinical activity score rate, 9 d: day 9, oral treatment day 6 to 10; for Clinical activity score rate, 10 d: day 10, oral treatment day 6 to 10; for Clinical activity score rate, 11 d: day 11, after oral treatment day 6 to 10
In short: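 Male Wistar rats (200-230 g, n = 6/group), starved 48 h, given intrarectal TNBS 100 mg/kg in 50% v/v ethanol (0.25 mL) on day 3. Oral dosing days 6-10 as 1% sodium CMC suspension, equimolar to parent acid. Weight loss, stool consistency and rectal bleeding each scored 0-4 daily and averaged per group. Two-way ANOVA with Bonferroni versus disease control.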

[2] = Aqueous solubility in distilled water; type: physicochemical; conditions: 25 ± 1 °C
[3] = Partition coefficient, n-octanol/water, shake flask method; type: physicochemical
[4] = released from SLZ in the colon; cited from earlier work
chronic UC = chronic UC patients ref 24; cited from earlier work

Time of disappearance of BBA from blood [1] | Time of first appearance of BBA in blood [1] | Time of maximum BBA in blood [1] | Aq. Solubility [2] | log Poct [3] | SMILES | Colonic MPO activity (myeloperoxidase (MPO)) | Clinical activity score rate, 6 d (TNBS-induced colitis) | Clinical activity score rate, 7 d (TNBS-induced colitis) | Clinical activity score rate, 8 d (TNBS-induced colitis) | Clinical activity score rate, 9 d (TNBS-induced colitis) | Clinical activity score rate, 10 d (TNBS-induced colitis) | Clinical activity score rate, 11 d (TNBS-induced colitis) | Minimized clinical activity score rate (TNBS-induced colitis; oral treatment day 6 to 10) | Fraction entering circulation by absorption from large intestine [4] | Remission rate (chronic UC)
24 h | 30 min | 240 min | practically insoluble | 9.3 | C[C@H]1[C@H](C)CC[C@]2(C)CC[C@]3(C)C(=CC[C@@H]4[C@@]5(C)CC[C@@H](O)[C@](C)(C(=O)O)[C@@H]5CC[C@]43C)[C@H]12 [BBA, β-boswellic acid] | 60.71 mU/100 mg tissue | 2.77 ± 1.34 | 3.00 ± 1.00 | 2.33 ± 0.57 | 1.99 ± 0.66 | 1.33 ± 1.15 | 0.99 ± 1.10 ^e | 79% | – | –
– | – | – | – | – | N[C@@H](Cc1c[nH]cn1)C(=O)O [H, L-histidine] | – | 2.33 ± 0.67 | 2.55 ± 0.50 | 2.88 ± 0.83 | 2.77 ± 0.69 | 2.60 ± 0.82 | 2.00 ± 1.00^NS | – | – | –
– | – | – | – | – | N[C@H](Cc1ccccc1)C(=O)O [P, D-phenylalanine] | – | 2.22 ± 0.83 | 2.55 ± 0.50 | 3.16 ± 1.04 | 3.33 ± 1.15 | 2.66 ± 1.44 | 2.27 ± 1.13^NS | – | – | –
– | – | – | – | – | Nc1ccc(O)c(C(=O)O)c1 [Prodrug 5-ASA, 5-aminosalicylate] | – | – | – | – | – | – | – | – | 30% | –
– | – | – | – | – | O=C(O)c1cc(/N=N/c2ccc(S(=O)(=O)Nc3ccccn3)cc2)ccc1O [SLZ, Sulfasalazine] | 36.21 mU/100 mg tissue | 2.88 ± 0.83 | 2.44 ± 0.50 | 1.61 ± 1.13 | 1.11 ± 1.01 | 0.72 ± 0.75 | 0.38 ± 0.60 ^e | – | – | 75%
– | – | – | – | – | N[C@@H](Cc1c[nH]c2ccccc12)C(=O)O [T, L-tryptophan] | – | 2.44 ± 0.69 | 2.60 ± 0.58 | 2.94 ± 0.82 | 2.66 ± 0.66 | 2.16 ± 1.08 | 1.88 ± 1.17 ^a | – | – | –
– | – | – | – | – | N[C@@H](Cc1ccc(O)cc1)C(=O)O [TY, L-tyrosine] | – | 2.11 ± 0.84 | 2.55 ± 0.50 | 3.22 ± 1.07 | 3.33 ± 1.15 | 2.72 ± 1.49 | 2.33 ± 1.45^NS | – | – | –
